Measurements from different studies.
Each line is one published result; the experiments were not run side by side.
Target: Serine/threonine-protein kinase Sgk3 (SGK3, Homo sapiens, UniProt Q96BR1)
Residues used in one study (Q96BR1 1-496): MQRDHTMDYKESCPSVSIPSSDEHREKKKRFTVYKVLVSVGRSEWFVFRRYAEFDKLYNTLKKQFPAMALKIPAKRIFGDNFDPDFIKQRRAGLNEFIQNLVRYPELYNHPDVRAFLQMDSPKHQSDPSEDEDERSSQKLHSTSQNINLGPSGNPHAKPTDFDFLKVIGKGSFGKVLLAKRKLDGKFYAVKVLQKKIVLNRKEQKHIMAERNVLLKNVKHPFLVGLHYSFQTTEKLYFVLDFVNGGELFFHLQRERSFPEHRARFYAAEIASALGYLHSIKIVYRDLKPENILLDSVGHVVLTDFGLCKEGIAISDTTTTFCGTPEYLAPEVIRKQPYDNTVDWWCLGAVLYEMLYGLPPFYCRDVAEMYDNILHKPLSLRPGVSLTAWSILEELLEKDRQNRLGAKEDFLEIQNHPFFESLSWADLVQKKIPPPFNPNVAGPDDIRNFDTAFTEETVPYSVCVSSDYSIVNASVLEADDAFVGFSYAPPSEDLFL

| Structure (SMILES) | observed | action | method | tested at | endpoint | result |
| --- | --- | --- | --- | --- | --- | --- |
| Cn1cc(-c2cc(F)cc(N3CCn4c(cc5c4CCCC5)C3=O)c2CO)cc(Nc2ccc(N3CCN(C4COC4)CC3)cn2)c1=O | enzyme activity | inhibitor | – | 0.1 µM | inhibition | 14% |
| Cc1nn(C)cc1-c1nc2c(N3CCN(Cc4ccc(Cl)cc4)CC3)c(Cl)cnc2[nH]1 | binding | – | competition with immobilised ligand | 1 µM | remaining binding | 100% |
| COc1ncccc1-c1cnn2ccc(N3CCN(C(=O)OC(C)C)CC3)nc12 | binding | – | competition with immobilised ligand | 1 µM | remaining binding | 100% |
| CC(C)(C)c1cc(C=C(C#N)C#N)cc(Br)c1O | enzyme activity | inhibitor | – | 0.5 µM | remaining activity | 97.7% |
| Nc1ncc(-c2nc(N3CCOCC3)nc(N3CCOCC3)n2)c(C(F)F)n1 | binding | – | competition with immobilised ligand | 10 µM | remaining binding | 44% |
| COc1cc(Nc2ncc(F)c(Nc3ccc4c(n3)NC(=O)C(C)(C)O4)n2)cc(OC)c1OC | binding | – | – | 10 µM | inhibition | 52% |
| Cn1cc(-c2cccc(N3CCc4c(sc5c4CC(C)(C)C5)C3=O)c2CO)cc(Nc2ccncn2)c1=O | enzyme activity | inhibitor | – | 1 µM | inhibition | 5% |
| O=c1[nH]c2ccccc2n1C1CCN(Cc2ccc(-c3[nH]c4cc5ncnc5cc4nc3-c3ccccc3)cc2)CC1 | cell-free assay | – | – | 0.5 µM | remaining signal | 108% |
| Cn1cncc1[C@](O)(COc1ccc(C#N)cc1-c1ccc(OC(F)(F)F)cc1)c1ccc(C#N)cc1 | cell-free assay | – | competition with immobilised ligand | 1 µM | remaining binding | 100% |
